From ChEMBL document CHEMBL1153011, “Mechanism of unusual formation of 3-(5-phenyl-3H-[1,2,4]dithiazol-3-yl)chromen-4-ones and 4-oxo-4H-chromene-3-carbothioic acid N-phenylamides and their antimicrobial evaluation” (2009) come the findings set out here.

Assay [1] concerns Aspergillus niger. In words: Antifungal activity against Aspergillus niger MTCC 281 after 24 to 72 hrs by broth dilution method. The assay is classed as functional. The gist of the method:
(§1)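 Fungi grown at 25 °C on Sabouraud dextrose agar. Compounds dissolved in DMSO (1/10) and tested at several concentrations in Sabouraud dextrose broth in tubes. Conidial suspension at final 1 × 10^5 CFU/ml, with growth and sterility control tubes. […] DMSO negative control; fluconazole positive control.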

The test system of assay [2] is Geotrichum candidum. As to the kind of experiment: Antifungal activity against Geotrichum candidum MTCC 3993 after 24 to 72 hrs by broth dilution method. The assay is classed as functional. The procedure, abridged:
as §1

The test system of assay [3] is Candida albicans. In words: Antifungal activity against Candida albicans MTCC 227 after 24 to 72 hrs by broth dilution method. Format: functional. The procedure, abridged:
as §1
(In general: Broth dilution looks for growth in wells or tubes with falling amounts of substance.)

Assay [4] has as its system Candida tropicalis. In words: Antifungal activity against Candida tropicalis MTCC 230 after 24 to 72 hrs by broth dilution method. The assay is classed as functional. The gist of the method:
as §1

Assay [5] has as its system Escherichia coli. As to the kind of experiment: Antibacterial activity against Escherichia coli MTCC 119 at 2.5 x 10^-5 ug/ml after 24 hrs by disk diffusion assay. The assay is classed as functional. Conditions: MTCC 119, 24 h, read-out: GI. The procedure, abridged:
(§2)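 Disk diffusion. 100 µl of 4-h nutrient-broth cultures spread on Mueller Hinton agar. Compounds in DMSO (1/10) applied to 8 mm paper disks. After 24 h at 37 °C, growth-inhibition zone diameter measured. DMSO negative control; chloramphenicol and ciprofloxacin positive controls.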
Background: Agar diffusion results depend on both activity and mobility in agar.

Assay [6] relates to Escherichia coli. In words: Antibacterial activity against Escherichia coli MTCC 119 at 5 x 10^-5 ug/ml after 24 hrs by disk diffusion assay. Conditions: MTCC 119, 24 h, read-out: GI. Format: functional. The gist of the method: as §2
For assay [7], the system named is Escherichia coli. In words: Antibacterial activity against Escherichia coli MTCC 119 at 1 x 10^-4 ug/ml after 24 hrs by disk diffusion assay. The assay is classed as functional. The settings on record: MTCC 119, 24 h, read-out: GI. The procedure, abridged:
as §2

Assay [8] has as its system Shigella flexneri. In words: Antibacterial activity against Shigella flexneri MTCC 1457 at 2.5 x 10^-5 ug/ml after 24 hrs by disk diffusion assay. Format: functional. The settings on record: MTCC 1457, 24 h, read-out: GI. The gist of the method: as §2
Assay [9] deals with Shigella flexneri. In words: Antibacterial activity against Shigella flexneri MTCC 1457 at 5 x 10^-5 ug/ml after 24 hrs by disk diffusion assay. The settings on record: MTCC 1457, 24 h, read-out: GI. Format: functional. The procedure, abridged:
as §2

The subject of assay [10] is Shigella flexneri. As to the kind of experiment: Antibacterial activity against Shigella flexneri MTCC 1457 at 1 x 10^-4 ug/ml after 24 hrs by disk diffusion assay. The assay is classed as functional. Conditions: MTCC 1457, 24 h, read-out: GI. The gist of the method:
as §2

Assay [11] relates to Pseudomonas aeruginosa. In words: Antibacterial activity against Pseudomonas aeruginosa MTCC 741 at 2.5 x 10^-5 ug/ml after 24 hrs by disk diffusion assay. The assay is classed as functional, organism-based. The gist of the method: as §2
Assay [12] concerns Pseudomonas aeruginosa. As to the kind of experiment: Antibacterial activity against Pseudomonas aeruginosa MTCC 741 at 5 x 10^-5 ug/ml after 24 hrs by disk diffusion assay. Format: functional, organism-based. The gist of the method:
as §2

Assay [13] deals with Pseudomonas aeruginosa. As to the kind of experiment: Antibacterial activity against Pseudomonas aeruginosa MTCC 741 at 1 x 10^-4 ug/ml after 24 hrs by disk diffusion assay. The assay is classed as functional, organism-based. The procedure, abridged: as §2
The subject of assay [14] is Staphylococcus aureus. In words: Antibacterial activity against Staphylococcus aureus MTCC 740 at 2.5 x 10^-5 ug/ml after 24 hrs by disk diffusion assay. Format: functional. Conditions: MTCC 740, 24 h, read-out: GI. The procedure, abridged: as §2
In assay [15] the test system is Staphylococcus aureus. As to the kind of experiment: Antibacterial activity against Staphylococcus aureus MTCC 740 at 5 x 10^-5 ug/ml after 24 hrs by disk diffusion assay. Format: functional. The settings on record: MTCC 740, 24 h, read-out: GI. The gist of the method:
as §2

Assay [16] has as its system Staphylococcus aureus. As to the kind of experiment: Antibacterial activity against Staphylococcus aureus MTCC 740 at 1 x 10^-4 ug/ml after 24 hrs by disk diffusion assay. Format: functional. The settings on record: MTCC 740, 24 h, read-out: GI. The procedure, abridged: as §2
Assay [17] has as its system Escherichia coli. In words: Antibacterial activity against Escherichia coli MTCC 119 after overnight incubation by broth dilution method. The assay is classed as functional. The procedure, abridged:
(§3)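 Bacteria grown at 37 °C on nutrient agar. Compounds dissolved in DMSO (1/10) and tested in twofold serial dilutions in Mueller Hinton broth in tubes. Inoculum was a McFarland-standardized suspension, final 5 × 10^5 CFU/ml, with growth and sterility control tubes. Incubation overnight at 37 °C. MIC read by OD600 as the lowest concentration with no turbidity. DMSO negative control; chloramphenicol and ciprofloxacin positive controls.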

In assay [18] the test system is Shigella flexneri. As to the kind of experiment: Antibacterial activity against Shigella flexneri MTCC 1457 after overnight incubation by broth dilution method. The assay is classed as functional. The gist of the method: as §3
In assay [19] the test system is Pseudomonas aeruginosa. In words: Antibacterial activity against Pseudomonas aeruginosa MTCC 741 after overnight incubation by broth dilution method. Format: functional. The gist of the method:
as §3

Assay [20] has as its system Staphylococcus aureus. As to the kind of experiment: Antibacterial activity against Staphylococcus aureus MTCC 740 after overnight incubation by broth dilution method. Format: functional. The gist of the method:
as §3

≈ marks a conversion by molar mass, not a printed value. Calls of active or inactive are those of the source.

Consider `O=c1c(C2N=C(c3ccccc3)SS2)coc2ccc(Cl)cc12` (stereo not given), for which the MIC (commonly the smallest concentration in the dilution series that meets the test's criterion for growth inhibition) in [1] was found to be 125 µg/mL (≈ 347 µM); in assay [2], 30 µg/mL (≈ 83.4 µM); in assay [3] it was 28 µg/mL (≈ 77.8 µM); in [4], 28 µg/mL (≈ 77.8 µM); in [17] it was 100 µg/mL (≈ 278 µM); in [18] it was 90 µg/mL (≈ 250 µM). In assay [20], this compound came in with an MIC of 98 µg/mL (≈ 272 µM). The inhibition of growth at 25 pg/mL is 22% in assay [5], 27.3% in assay [8] and 26.4% in [14]. The inhibition of growth at 50 pg/mL came out at 49.6% in assay [6], 55.8% in assay [9] and 51.5% in assay [15]. The inhibition of growth at 0.0001 µg/mL in [7], in assay [10] and in assay [16] was 100% throughout. In addition, the “growth inhibition (GI)” value in assay [11], in assay [12] and in assay [13] was “inactive” each time. In addition, the MIC result in assay [19] was “inactive”.
